Values after ≈ are worked out from the molar mass of the structure shown. *1 amine or outer side, *2 acyl side, *3 side chain or, on linkers, in order; H or OH if unused. Where a SMILES comes first, the peptide text is derived from it. Bridges are numbered along the chain shown (N, C = ends). [ ]: non-standard residue; d: D form. The star is where a group is joined. X1 = O=C1C[C@@H](C(=O)[*:2])N([*:1])C[C@H]1CS[C@@H]1CN2CCC1CC2; NMePhe(4-NMe2) = CN[C@@H](Cc1ccc(N(C)C)cc1)C(=O)O; Picolinoyl(3-OH) = O=C(c1ncccc1O)*; Phg = N[C@H](C(=O)O)c1ccccc1; dAbu = CC[C@@H](N)C(=O)O
Columns and labels:
Streptococcus pneumoniae [1] = assay: Antibacterial activity was determined against clinically isolated penicillin resistant Streptococcus pneumoniae (PRSP) strains (50 strains); format: functional
Enterococcus sp. [2] = assay: Antibacterial activity was determined against clinically isolated vancomycin-B resistant enterococci (VRE) strains (10 strains); format: functional
Enterococcus sp. [3] = assay: Antibacterial activity was determined against clinically isolated vancomycin-A resistant enterococci (VRE) strains (33 strains); format: functional
Staphylococcus aureus [4] = assay: Antibacterial activity was determined against clinically isolated Levofloxacin-methicillin resistant Staphylococcus aureus (LVFX-r MRSA) strains (74 strains); format: functional
Enterococcus sp. [5] = assay: Antibacterial activity was determined against clinically isolated vancomycin-B resistant Enterococci (VRE) strains (10 strains); format: functional
Outline: (§1)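 Twofold broth microdilution in Mueller–Hinton broth, inoculum about 10^5 CFU per well. Plates incubated 18 h at 37 °C. MIC taken as the lowest concentration preventing visible growth. Organisms were clinical resistant Gram-positive isolates.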

Enterococcus sp. [6] = assay: Antibacterial activity was determined against clinically isolated vancomycin-A resistant Enterococci (VRE) strains (33 strains); format: functional; outline: as §1
Staphylococcus aureus [7] = assay: Antibacterial activity was determined against Staphylococcus aureus FDA 209-P strain after incubation at 37 degrees C for 18 h; format: functional
Pseudomonas aeruginosa = assay: Antibacterial activity was determined against Pseudomonas aeruginosa PAO1 strain after incubation at 37 degrees C for 18 h; format: functional
[8] = system: Staphylococcus epidermidis; assay: Antibacterial activity was determined against Staphylococcus epidermis 56500 strain after incubation at 37 degrees C for 18 h; format: functional
Streptococcus pneumoniae [9] = assay: Antibacterial activity was determined against Streptococcus pneumoniae J-24 strain after incubation at 37 degrees C for 18 h; format: functional
Enterococcus faecalis = assay: Antibacterial activity was determined against Enterococcus faecalis ATCC 19433 strain after incubation at 37 degrees C for 18 h; format: functional; conditions: ATCC 19433, 18 h
Escherichia coli = assay: Antibacterial activity was determined against Escherichia coli NIHJ strain after incubation at 37 degrees C for 18 h; format: functional
Streptococcus pyogenes = assay: Antibacterial activity was determined against Streptococcus pyogenes G-36 strain after incubation at 37 degrees C for 18 h; format: functional
Streptococcus mitis = assay: Antibacterial activity was determined against Streptococcus mitis IID685 strain after incubation at 37 degrees C for 18 h; format: functional
Klebsiella pneumoniae = assay: Antibacterial activity was determined against Klebsiella pneumoniae type II strain after incubation at 37 degrees C for 18 h; format: functional
Streptococcus pneumoniae [10] = assay: Antibacterial activity was determined against clinically isolated penicillin resistant Streptococcus pneumoniae (PRSP) strains (50 strains); Range= 1-4; format: functional
[11] = Mortality was determined after 100 mg/kg dose administered intravenously to 5-week old male mice at a speed of 0.2 mL/min counted on day 7 for total 5 mice; format: ADME, organism-based; design: dose 100 mg/kg, route intravenous; conditions: mouse, in vivo, iv
Outline: (§2)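 Male Slc:ddY mice, 5 weeks old. Compound dissolved in 0.1 N NaOH in saline at varied concentrations and given as a single IV injection at 0.2 mL/min, total volume 10 mL/kg body weight. Deaths counted on day 7 and reported as dead/tested.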

[12] = Mortality was determined after 150 mg/kg dose administered intravenously to 5-week old male mice at a speed of 0.2 mL/min counted on day 7 for total 2 mice; format: ADME, organism-based; design: dose 150 mg/kg, route intravenous; conditions: mouse, in vivo, iv; outline: as §2
[13] = Toxicity was determined as presence of micronucleated reticulocytes (MNRET) in blood at 24 and 48 hr after 100 mg/kg dose administered intravenously to 5-week old male mice; negative.; format: organism-based; design: dose 100 mg/kg, route intravenous; conditions: mouse, in vivo, iv

| SMILES | MIC50 (Streptococcus pneumoniae [1]) [µg/mL] | MIC90 (Streptococcus pneumoniae [1]) [µg/mL] | MIC50 (Enterococcus sp. [2]) [µg/mL] | MIC90 (Enterococcus sp. [2]) [µg/mL] | MIC50 (Enterococcus sp. [3]) [µg/mL] | MIC90 (Enterococcus sp. [3]) [µg/mL] | MIC50 (Staphylococcus aureus [4]) [µg/mL] | MIC90 (Staphylococcus aureus [4]) [µg/mL] | MIC (Staphylococcus aureus [7]) [µg/mL] | MIC (Pseudomonas aeruginosa) [µg/mL] | MIC [8] [µg/mL] | MIC (Streptococcus pneumoniae [9]) [µg/mL] | MIC (Enterococcus faecalis) [µg/mL] | MIC (Escherichia coli) [µg/mL] | MIC (Streptococcus pyogenes) [µg/mL] | MIC (Streptococcus mitis) [µg/mL] | MIC (Klebsiella pneumoniae) [µg/mL] | further results |
| --- | --- | --- | --- | --- | --- | --- | --- | --- | --- | --- | --- | --- | --- | --- | --- | --- | --- | --- |
| CN[C@H](CC(C)C)C(=O)N[C@H]1C(=O)N[C@@H](CC(N)=O)C(=O)N[C@H]2C(=O)N[C@H]3C(=O)N[C@H](C(=O)N[C@H](C(=O)O)c4cc(O)cc(O)c4-c4cc3ccc4O)[C@H](O)c3ccc(c(Cl)c3)Oc3cc2cc(c3O[C@@H]2O[C@H](CO)[C@@H](O)[C@H](O)[C@H]2O[C@H]2C[C@](C)(N)[C@H](O)[C@H](C)O2)Oc2ccc(cc2Cl)[C@H]1O [VANCOMYCIN] | 0.5 (≈ 0.345 µM) | 0.5 (≈ 0.345 µM) | > 128 | > 128 | > 128 | > 128 | 1 (≈ 0.69 µM) | 2 (≈ 1.38 µM) |  |  |  |  |  |  |  |  |  |  |
| CO/N=C1\CN(c2nc3c(cc2F)c(=O)c(C(=O)O)cn3C2CC2)CC1CN (stereo unspecified) [GEMIFLOXACIN] | 0.03 (≈ 0.077 µM) | 0.06 (≈ 0.154 µM) |  |  |  |  | 2 (≈ 5.14 µM) | 32 (≈ 82.2 µM) |  |  |  |  |  |  |  |  |  | MIC50 (Enterococcus sp. [5]): 1 µg/mL (≈ 2.57 µM); MIC90 (Enterococcus sp. [5]): 2 µg/mL (≈ 5.14 µM); MIC50 (Enterococcus sp. [6]): 4 µg/mL (≈ 10.3 µM); MIC90 (Enterococcus sp. [6]): 32 µg/mL (≈ 82.2 µM) |
| COc1c(N2CCNC(C)C2)c(F)cc2c(=O)c(C(=O)O)cn(C3CC3)c12 (stereo unspecified) [GATIFLOXACIN] | 0.25 (≈ 0.666 µM) | 0.25 (≈ 0.666 µM) | 2 (≈ 5.33 µM) | 16 (≈ 42.6 µM) | 16 (≈ 42.6 µM) | 32 (≈ 85.2 µM) | 4 (≈ 10.7 µM) | 32 (≈ 85.2 µM) | 0.05 (≈ 0.133 µM) | 0.39 (≈ 1.04 µM) | 0.2 (≈ 0.533 µM) | 0.2 (≈ 0.533 µM) | 0.39 (≈ 1.04 µM) | 0.006 (≈ 0.016 µM) | 0.39 (≈ 1.04 µM) | 0.2 (≈ 0.533 µM) | 0.05 (≈ 0.133 µM) |  |
| CCN(CC)CCS(=O)(=O)[C@@H]1CCN2C(=O)c3coc(n3)CC(=O)C[C@H](O)/C=C(C)/C=C/CNC(=O)/C=C/[C@@H](C)[C@@H](C(C)C)OC(=O)[C@@H]12.CC[C@H]1NC(=O)[C@@H](NC(=O)c2ncccc2O)[C@@H](C)OC(=O)[C@H](c2ccccc2)NC(=O)[C@@H]2CC(=O)[C@H](CS[C@@H]3CN4CCC3CC4)CN2C(=O)[C@H](Cc2ccc(N(C)C)cc2)N(C)C(=O)[C@@H]2CCCN2C1=O [QUINUPRISTIN/DALFOPRISTIN] ({Picolinoyl(3-OH)}-T[dAbu]P[NMePhe(4-NMe2)][X1][Phg]; ester 1-C) | 1 | 1 | 0.5 | 8 | 0.5 | 8 | 0.5 | 0.5 |  |  |  |  |  |  |  |  |  |  |
| N[C@@H]1[C@H]2CN(c3nc4c(cc3F)c(=O)c(C(=O)O)cn4-c3ccc(F)cc3F)C[C@@H]12 [TROVAFLOXACIN] |  |  |  |  |  |  |  |  | 0.013 (≈ 0.0312 µM) | 0.2 (≈ 0.48 µM) | 0.05 (≈ 0.12 µM) | 0.05 (≈ 0.12 µM) | 0.2 (≈ 0.48 µM) | ≤ 0.003 | 0.2 (≈ 0.48 µM) | 0.1 (≈ 0.24 µM) | 0.025 (≈ 0.06 µM) |  |
| CC1(C)S[C@@H]2[C@H](NC(=O)Cc3ccccc3)C(=O)N2[C@H]1C(=O)O [PENICILLIN G] |  |  |  |  |  |  |  |  |  |  |  |  |  |  |  |  |  | MIC (Streptococcus pneumoniae [10]): 4 µg/mL (≈ 12 µM) |
| CC(=O)NCC1CN(c2ccc(N3CCOCC3)c(F)c2)C(=O)O1 (single isomer, unassigned) [LINEZOLID] | 0.5 (≈ 1.48 µM) | 0.5 (≈ 1.48 µM) | 2 (≈ 5.93 µM) | 2 (≈ 5.93 µM) | 2 (≈ 5.93 µM) | 2 (≈ 5.93 µM) | 2 (≈ 5.93 µM) | 2 (≈ 5.93 µM) |  |  |  |  |  |  |  |  |  |  |
| Cc1c(N2C[C@H](C3(N)CC3)C(F)(F)C2)c(F)c(N)c2c(=O)c(C(=O)O)cn([C@@H]3C[C@@H]3F)c12 |  |  |  |  |  |  |  |  | ≤ 0.003 | 0.2 (≈ 0.44 µM) | ≤ 0.003 | ≤ 0.003 | 0.013 (≈ 0.0286 µM) | ≤ 0.003 | ≤ 0.003 | ≤ 0.003 | 0.013 (≈ 0.0286 µM) | Dead [11]: 1; Dead [12]: 2; Toxicity [13]: Non-toxic |

From ChEMBL document CHEMBL1145781, “Synthesis and structure-activity relationships of 5-amino-6-fluoro-1-[(1R,2S)-2-fluorocyclopropan-1-yl]-8-methylquinolonecarboxylic acid antibacterials having fluorinated 7-[(3R)-3-(1-aminocyclopropan-1-yl)pyrrolidin-1-yl] substituents” (J Med Chem, 2003)
